IDE inh – cellular human IDE inhibition. HEK cells, FAbetaB cleavage, fluorescence polarization. inhibition, % at 5.59 µM. 320,000 tested, 0.41% active;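 active means percent inhibition above the average of all tested compounds plus 3 SD, set per screening campaign, cut at about 16% in these data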;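 further: IDE supplied by intact live HEK cells; FP after avidin binding of uncleaved biotin substrate so inhibition keeps polarization high; 0% = DMSO wells and 100% = 60 µM reference IDE inhibitor Ii1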
Rpn11 block – Rpn11 (human) deubiquitinase inhibition. O00487. human 26S proteasome, Ub4-pepOG fluorescence polarization; 20S core pre-blocked with epoxomicin. inhibition, % at 20 µM. 360,000 tested, 0.59% active. AID 588493;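 active means inhibition at 20 µM, scaled to each plate's controls, above about 33%, limit read from the data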
HNF4A DNA FP – change in binding of human HNF4 alpha to DNA | HNF4a-FITC DNA binding, fluorescence polarization, 1 h | activity change, % at 10 µM | 360,000 tested, 0.3% active | AID 1224865; in the data active means activity change above about 30%, passing the limit was not always enough
Target sequence (P41235 whole entry, looked up): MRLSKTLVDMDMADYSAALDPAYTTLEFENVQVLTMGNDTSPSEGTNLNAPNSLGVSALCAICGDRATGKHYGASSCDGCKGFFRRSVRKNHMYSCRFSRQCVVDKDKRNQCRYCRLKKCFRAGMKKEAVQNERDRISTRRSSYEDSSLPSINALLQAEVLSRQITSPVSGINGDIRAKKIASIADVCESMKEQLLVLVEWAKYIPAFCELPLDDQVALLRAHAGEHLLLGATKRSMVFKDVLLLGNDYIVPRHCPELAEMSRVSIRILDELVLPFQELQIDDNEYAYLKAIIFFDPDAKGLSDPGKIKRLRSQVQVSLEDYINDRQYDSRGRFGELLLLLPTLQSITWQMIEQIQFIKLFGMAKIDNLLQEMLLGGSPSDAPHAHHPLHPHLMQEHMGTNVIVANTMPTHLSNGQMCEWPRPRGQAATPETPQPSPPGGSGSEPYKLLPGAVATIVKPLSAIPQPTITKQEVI
IDE cell activ – IDE (human) activation, cell-based. 340,000 tested, 0.073% active. HEK cells, FAbeta-B cleavage, fluorescence polarization; 0% vehicle, 100% cell-free pure enzyme wells. activation, % at 5.96 µM. P14735. AID 493087;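 active means activation above the mean of all tested compounds plus 3 SD, set per screening campaign, cut at about 17% in these data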
CSN deneddyl inh – inhibitors of human CSN-mediated cullin deneddylation; Q92905; Purified CSN, SCF-Nedd8-OG deneddylation, fluorescence polarization; inhibition, % at 12.5 µM; 360,000 tested, 0.38% active; AID 651999;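 active means pattern-corrected inhibition above about 35%, with an unprinted fluorescence ratio check between 0.5 and 1.5, limit read from the data, passing the limit was not always enough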;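 further: 0% = enzyme with substrate and 100% = substrate without enzyme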
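assay system = purified human Csn5 enzyme expressed in HEK293T cells | amount = 0.24 nM enzyme | buffer or medium = Tris/NaCl/DTT buffer, pH 7.5 | reagent = 10 nM SCFSkp2-Nedd8OG | compound = one concentration, 12.5 µM, 0.25% DMSO | times = 90 min reaction at room temperature | signal = FP | read-out basis = % inhibition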
TPT1 inhibitor – inhibitors of Candida albicans tRNA 2'-phosphotransferase TPT1 | 300,000 tested, 0.81% active | inhibition, % at 5 µM | recombinant caTPT1, FP RNA substrate dephosphorylation;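 active means inhibition above the mean of all tested compounds plus 3 SD, set per screening campaign, cut at about 24% in these data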;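 further: plate controls were DMSO alone for no effect and ferristatin control at 100 nM for full effect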
TPT1 inh confirm – confirmation of Candida albicans TPT1 inhibitors; inhibition, % at 5 µM; 2,400 tested, 74% active; shares compounds with TPT1 inhibitor; recombinant caTPT1, fluorescence polarization, RNase T1 coupled;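 active means inhibition above the primary screen limit, the mean inhibition of all tested compounds plus 3 SD, cut at about 25% in these data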
RNase T1 inh – counter-screen for TPT1 inhibitors: inhibitors of Aspergillus oryzae RNase T1 | shares compounds with TPT1 inhibitor | RNase T1 cleavage, fluorescence polarization, 1536-well | inhibition, % at 5 µM | 2,400 tested, 83% active | AID 2153;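 active means inhibition above the solvent-only control well mean plus 3 SD, limit set per screening run, cut at about 23% in these data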;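 further: plate controls were DMSO wells with enzyme for no effect and wells without RNase T1 for full effect; inhibitors block cleavage so intact labeled substrate keeps polarization high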
Target sequence (P00651 whole entry, looked up): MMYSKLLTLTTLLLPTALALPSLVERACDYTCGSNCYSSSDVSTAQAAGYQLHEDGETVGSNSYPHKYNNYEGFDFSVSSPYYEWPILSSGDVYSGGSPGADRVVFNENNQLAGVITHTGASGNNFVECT
IDE inh confirm – confirmation of human insulin-degrading enzyme inhibitors in cells | shares compounds with IDE inh | HEK cells, FAbetaB cleavage, fluorescence polarization | inhibition, % at 5.59 µM | 1,200 tested, 51% active;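 active means mean inhibition across triplicate wells above the cutoff set by the earlier primary insulin-degrading enzyme screen, cut at about 16% in these data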;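 further: 0% = DMSO wells and 100% = 60 µM reference IDE inhibitor Ii1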
HEK cytotox – kills HEK cells in IDE inhibitor counter-screen. shares compounds with IDE inh. HEK293 cytotoxicity, ATP luminescence. inhibition, % at 5.59 µM. 1,200 tested, 28% active; in the data active means inhibition above about 22%;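 further: 0% = vehicle wells and 100% = reference cytotoxic drug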
Rpn11 confirm – confirmation of human proteasome Rpn11 inhibitors. shares compounds with Rpn11 block. purified human 26S proteasome, Ub4-pepOG fluorescence polarization; proteasome pretreated with epoxomicin. inhibition, % at 20 µM. 1,900 tested, 29% active. AID 602318
MMP-2 counter-1 – MMP-2 (human) inhibition counter-screen | shares compounds with Rpn11 block | recombinant MMP-2, FRET peptide cleavage fluorescence | inhibition, % at 20 µM | 1,900 tested, 4% active | AID 602330;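 further: human MMP-2 activated beforehand with APMA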
Thrombin inh – counter-screen for RPN11 inhibitors: inhibition of bovine thrombin; shares compounds with Rpn11 block; bovine thrombin cleavage of Ub4-pepOG, fluorescence polarization; inhibition, % at 20 µM; 1,900 tested, 13% active; AID 602333;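 active means mean inhibition at least 40% at 20 µM, or signal 3 deviations below plate average, so some actives read negative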;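 further: plate controls were thrombin with DMSO for no effect and buffer wells lacking thrombin for full effect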
CSN5 deneddyl – Csn5 (human) deneddylation inhibition, single-concentration validation | shares compounds with CSN deneddyl inh | inhibition, % at 16.6 µM | AID 720654 | 540 tested, 62% active | Csn5 deneddylation of SCF-Nedd8OG, fluorescence polarization, 90 min; in the data active means inhibition above about 50%;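 further: 0% = DMSO with enzyme and 100% = no enzyme wells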
MMP-2 counter-2 – counter-screen for CSN deneddylation inhibitors: human MMP-2 inhibition. shares compounds with CSN deneddyl inh. recombinant MMP-2, FRET substrate fluorescence, 60 min. inhibition, % at 16.6 µM. 540 tested, 33% active. AID 720655;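 active means corrected plate-normalized z-score of 5 or more, or -5 or less, or inhibition of 15% or more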;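 further: plate controls were DMSO wells with enzyme for no effect and buffer wells lacking MMP-2 for full effect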
Thrombin counter – counter-screen for CSN deneddylation inhibitors: bovine thrombin inhibition; shares compounds with CSN deneddyl inh; bovine thrombin cleavage of Ub4-pepOG, fluorescence polarization; inhibition, % at 16.6 µM; 540 tested, 49% active; AID 720656;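 active means inhibition at or above a set limit, with a fluorescence interference ratio between 0.5 and a set maximum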
* hit, by the source's call; . = not tested or not shown; + = active, no number. Sampled rows, rich in hits. Any-hit rate of the full collection: about 1.7%. Unless noted, no stated cut-off is given here; in the data, active means inhibition above about 40%; inactive means the rest.

SMILES	IDE inh	Rpn11 block	HNF4A DNA FP	IDE cell activ	CSN deneddyl inh	TPT1 inhibitor	TPT1 inh confirm	RNase T1 inh	CSN5 deneddyl	MMP-2 counter-2	Thrombin counter	others
CCNC(=O)C1CCCN(C(=O)c2ccccc2F)CC1 (stereo not given)	.	2	-3	.	0	.	.	.	.	.	.
O=C1CC(=O)N(Cc2ccco2)C(=O)N1	21*	162*	-5	-18	66*	92*	47*	59*	38	25*	44*	IDE inh confirm=13;HEK cytotox=5;Rpn11 confirm=125*;MMP-2 counter-1=38;Thrombin inh=64*
CCC(C)C(CO)NCCCn1cnc2c(OC)ncnc21 (stereo not given)	.	-1	2	.	3	.	.	.	.	.	.
CCCCC1(C)OC(=O)C(=Cc2ccc(N(CC)CC)cc2)C(=O)O1 (stereo not given)	5	55*	7	4	27	92*	167*	155*	.	.	.	Rpn11 confirm=92*;MMP-2 counter-1=-29;Thrombin inh=90*
COC(=O)CCCn1cc(CN2CC(N3CCN(Cc4cccc(C)c4)CC3)CS2(=O)=O)nn1 (stereo not given)	.	.	6	.	-7	.	.	.	.	.	.
Cc1cc2nc3s/c(=C/c4ccc(-c5ccccc5C(=O)O)o4)c(=O)n3c2cc1C	4	.	78	2	99*	112*	125*	123*	-19	-2	64*
CCOC(=O)c1cc(-c2ccco2)nn1-c1ccc(C)cc1	-2	25	5	-4	1	9	.	.	.	.	.
N#C/C(=C/c1ccc(N2CCCCCC2)o1)c1ccc(Cl)cc1	0	.	110	-17	78*	158*	187*	172*	188*	-34*	58*
CC(OC(=O)/C(C#N)=C/c1ccc(N(C)C)cc1)C(=O)N(C)c1ccccc1 (stereo not given)	16*	.	107*	-26	71*	121*	130*	132*	62*	-20	73*	IDE inh confirm=31*;HEK cytotox=12
Nc1[nH]c2cc([N+](=O)[O-])ccc2c1-c1ccccn1	11	.	91*	-12	64*	101*	102*	105*	49	-5	44*
N#Cc1ccccc1NC(=O)COC(=O)/C=C/c1cn(-c2ccccc2)nc1-c1ccc(Cl)cc1	.	-3	2	-1	9	.	.	.	.	.	.
Cc1ccc2nc(/C(C#N)=C/c3ccc(-c4ccccc4C(=O)O)o3)[nH]c2c1	85*	.	97*	-74	76*	133*	139*	132*	63*	-32*	68	IDE inh confirm=115*;HEK cytotox=13
CC(C)(C)OC(=O)N1CCc2onc(-c3ccc(-n4cc(C5=CCCCC5)nn4)cc3)c2C1=O	.	.	-2	.	1	.	.	.	.	.	.
O=C(c1ccc(Cl)c(Cl)c1)N1CCC(=O)N([C@H](COCc2cccc(C(F)(F)F)c2)Cc2ccccc2)CC1	.	.	3	.	-1	.	.	.	.	.	.
CCOc1cc(/C=C(/C#N)C(=O)Nc2ccc(O)cc2)cc(Br)c1O	38*	.	54*	-58	63*	+	171*	164*	14	-21	68*	IDE inh confirm=75*;HEK cytotox=57*
CC(=O)NN1C(=O)/C(=C\c2ccc(O)cc2)SC1=S	36*	.	82*	-73	96*	37*	41*	48*	39	-5	73*	IDE inh confirm=89*;HEK cytotox=8
CN1/C(=C/C=C(C#N)C#N)C=Cc2ccccc21	8	.	138	-14	72	6	.	.	.	.	.
C#CCN1C(=O)S/C(=C/C=C/c2ccc(N(C)C)cc2)C1=O	41*	.	78*	-44	59*	87*	77*	81*	54*	-69*	71*	IDE inh confirm=57*;HEK cytotox=27*
CC(=O)c1ccc(Nc2cnn(C34CC5CC(CC(CC(=O)O)(C5)C3)C4)c(=O)c2Cl)cc1	1	0	-5	5	-4	0	.	.	.	.	.
O=C(O)c1cccc(-c2ccc(/C=N/Nc3ccc([N+](=O)[O-])cc3)o2)c1	18*	.	124	-10	93*	124*	126*	120*	51*	-5	49	IDE inh confirm=22*;HEK cytotox=10
CCOC(=O)C1CCCN(C2=NC(=O)/C(=C/c3ccc(N(C)C)cc3)S2)C1 (stereo not given)	52*	.	139	-34	114*	128*	130*	126*	171*	14	12	IDE inh confirm=43*;HEK cytotox=7
CCOc1ccc(NC(=O)/C(C#N)=C/c2ccc(N3CCCC3)c(C)c2)cc1	4	.	74	-9	46*	83*	83*	89*	99*	0	25*
CN(C)c1ccc(/C=C2\C(=N)N3N=C(CC(=O)N4CCCCC4)SC3=NC2=O)cc1	21*	.	135	-58	90*	122*	140*	148*	76*	-57*	94*	IDE inh confirm=49*;HEK cytotox=9
COc1cc(/C=C2/SC(=S)N(CC3CCCO3)C2=O)ccc1O (stereo not given)	108*	.	41*	-95	58*	39*	41*	51*	65*	-4	75*	IDE inh confirm=175*;HEK cytotox=13

Assay outcomes (PubChem)
